Measured values as given in ChEMBL document CHEMBL1134600, “Synthesis and evaluation of cryptolepine analogues for their potential as new antimalarial agents” (J Med Chem, 2001).
Several values for one entry are separate records, joined by “and”; a condition that tells them apart may be missing. Equal values may be shown once.

Columns and labels:
[1] = tested on: MAC15A; experiment: Cytotoxicity against MAC15a cells when the drug is exposed for a time of 1 hr; assay type: functional, cell-based; conditions: Mus musculus
[2] = tested on: Plasmodium falciparum; experiment: In vitro inhibitory activity against chloroquine-resistant Plasmodium falciparum K1; assay type: functional, organism-based
Procedure, shortened: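 Early ring-stage parasites in human A+ erythrocytes, RPMI 1640 with A+ serum and glucose. Twofold serial dilutions in duplicate from DMSO stocks (final DMSO ≤0.5%), 2.5% hematocrit, 1% parasitemia. Incubated 48 h at 37 °C under 93% N2/3% O2/4% CO2. Growth read as parasite lactate dehydrogenase activity (APAD/NBT reagent, 15 min, OD 550 nm). IC50 by linear regression, at least three separate determinations.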

[3] = tested on: Plasmodium falciparum; experiment: In vitro inhibitory activity against chloroquine-sensitive Plasmodium falciparum HB3
[4] = target: T1, Histidine-rich protein PFHRP-II (Plasmodium falciparum) (UniProt P05227); experiment: Inhibition of beta-hematin formation; No; assay type: functional
T1 sequence (whole entry): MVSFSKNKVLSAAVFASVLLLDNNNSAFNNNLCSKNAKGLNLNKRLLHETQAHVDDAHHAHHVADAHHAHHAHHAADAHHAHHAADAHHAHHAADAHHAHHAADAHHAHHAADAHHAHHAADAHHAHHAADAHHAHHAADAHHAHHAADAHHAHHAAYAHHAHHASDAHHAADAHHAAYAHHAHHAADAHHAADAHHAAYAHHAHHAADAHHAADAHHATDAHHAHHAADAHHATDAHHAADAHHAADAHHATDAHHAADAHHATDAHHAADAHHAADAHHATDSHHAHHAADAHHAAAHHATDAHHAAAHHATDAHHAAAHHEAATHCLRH

[5] = tested on: A549; experiment: Cytotoxicity against A549 cells when the drug is exposed for a time of 1 hr; assay type: functional, cell-based; conditions: Homo sapiens, A549, 1 h
[6] = tested on: A549; experiment: Cytotoxicity against A549 cells when the drug is exposed for a time of 96 hrs; assay type: functional, cell-based; conditions: Homo sapiens, A549, 96 h
[7] = tested on: DLD-1; experiment: Cytotoxicity against DLD-1 cells when the drug is exposed for a time of 1 hr; assay type: functional, cell-based; conditions: Homo sapiens, DLD-1, 1 h
[8] = tested on: MAC15A; experiment: Cytotoxicity against MAC15a cells when the drug is exposed for a time of 96 hr; assay type: functional, cell-based; conditions: Mus musculus
[9] = tested on: Mus musculus; experiment: Inhibitory activity against Plasmodium berghei (ANKA) in mice at a dose of 20 mg/kg for 4 days; assay type: functional; design: scale not given: the % may be the effect or the level left
Procedure, shortened: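 Peters' 4-day suppressive test. Female BALB/c mice (18-20 g) were inoculated iv with 1 × 10⁷ P. berghei ANKA-infected erythrocytes. Drug was given ip in 0.2 mL daily for 4 consecutive days, 5 mice per group, with chloroquine diphosphate as positive control. Blood smears were taken on day 5. % suppression of parasitemia was calculated against untreated infected controls for each dose.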

[10] = tested on: DLD-1; experiment: Cytotoxicity against DLD-1 cells when the drug is exposed for a time of 96 hrS; assay type: functional, cell-based; conditions: Homo sapiens, DLD-1, 96 h
[11] = target: T1, Histidine-rich protein PFHRP-II (Plasmodium falciparum); experiment: Inhibition of beta-hematin formation; Yes; assay type: functional

| Structure (SMILES) | IC50 [1] | IC50 [2] | IC50 [3] | IC50 [5] | IC50 [7] | beta-hematin formation inhibition (yes/no) [11] | also measured |
| --- | --- | --- | --- | --- | --- | --- | --- |
| C[n+]1c2ccccc2c(Cl)c2[nH]c3ccccc3c21 | 30.5 µM | 0.24 µM | 1.67 µM | – | – | – | – |
| C[n+]1c2ccccc2c(Cl)c2[nH]c3ccc(Cl)cc3c21 | – | 7.62 µM | – | – | – | – | – |
| c1ccc2nc3c(cc2c1)[nH]c1ccccc13 [QUINDOLINE] | – | > 100 µM | – | – | – | – | inhibition [4]: No inhibition |
| CC(=O)Nc1ccc2[n-]c3cc4ccccc4[n+](C)c3c2c1 | > 100 µM | 0.52 µM | 0.47 µM | > 100 µM | > 100 µM | – | IC50 [6]: 5.04 µM; IC50 [8]: 15.5 µM; Activity [9]: 13.3% and 14.7%; IC50 [10]: 20.4 µM |
| C[n+]1c2ccccc2c(Cl)c2[nH]c3cc(Br)ccc3c21 | 23.1 µM | 7.18 µM | – | – | – | – | – |
| C[n+]1c2ccccc2cc2[n-]c3c([N+](=O)[O-])cc([N+](=O)[O-])cc3c21 | 28.5 µM | 0.65 µM | 0.45 µM | > 100 µM | > 100 µM | Inhibition | Activity [9]: 20.3% and 30.2% |
| CCN(CC)CCCC(C)Nc1ccnc2cc(Cl)ccc12.O=P(O)(O)O.O=P(O)(O)O (centres undefined) [CHLOROQUINE PHOSPHATE] | – | – | – | – | – | Inhibition | – |
| C[n+]1c2ccccc2cc2[n-]c3ccc([N+](=O)[O-])cc3c21 | 35.4 µM | 0.65 µM | 0.14 µM | 35.6 µM | 48.9 µM | Inhibition | – |
| C[n+]1c2ccc(Br)cc2c(Cl)c2[nH]c3ccccc3c21 | – | 4.75 µM | – | – | – | – | – |
| O=C(O)c1c2nc3ccccc3c-2[nH]c2ccccc12 | – | > 100 µM | – | – | – | – | inhibition [4]: No inhibition |
| C[n+]1c2ccc(Br)cc2cc2[nH]c3ccccc3c21.[I-] | > 100 µM | 0.26 µM | 0.45 µM | > 100 µM | > 100 µM | Inhibition | IC50 [6]: 2.07 µM; IC50 [8]: 5.79 µM; IC50 [10]: 2.29 µM |
| NC(=O)c1c2nc3ccccc3c-2[nH]c2ccccc12 | – | > 100 µM | – | – | – | – | inhibition [4]: No inhibition |
| C[n+]1c2ccccc2cc2[n-]c3c([N+](=O)[O-])cccc3c21 | > 100 µM | 6.92 µM | 4.14 µM | > 100 µM | > 100 µM | – | Activity [9]: 11.9% and 23.5% |
| C[n+]1c2ccccc2cc2[nH]c3ccccc3c21 [CRYPTOLEPTINE IODIDE] | 67.2 µM | 0.44 µM | – | 61.4 µM | 93 µM | – | IC50 [6]: 0.55 µM; IC50 [8]: 9.65 µM; inhibition [11]: Inhibition; IC50 [10]: 1.44 µM |
| C[n+]1c2ccc(Br)cc2cc2[nH]c3ccc(Br)cc3c21.[I-] | – | 0.049 µM | 0.026 µM | – | – | Inhibition | IC50 [8]: 6.04 µM |
| C[n+]1c2ccccc2cc2[nH]c3ccc(Br)cc3c21.[I-] | 66.2 µM | 0.26 µM | 0.19 µM | – | – | Inhibition | – |
| C[n+]1c2ccccc2c(Cl)c2[nH]c3cc(Cl)ccc3c21 | 14.4 µM | 27 µM | – | – | – | – | – |
